A word on the IC50: it is the concentration at which inhibition is half-maximal. Usually EC50 stands for the midpoint of the concentration-response curve. The low end stands for greater potency, the high end for weaker potency.

The text below walks through data of ChEMBL document CHEMBL1148460, “Interaction of cycloSal-pronucleotides with cholinesterases from different origins. A structure-activity relationship” (J Med Chem, 2004).

One test addresses Acetylcholinesterase (Electrophorus electricus, UniProt O42275). The test can be described thus: Inhibitory activity towards Electrophorus electricus acetylcholinesterase.
The next test concerns CCRF-CEM. Nature of the test: Anti-HIV-1 activity tested in human lymphocytic CEM cells. In kind it is functional, cell-based.
The next test has as its target Cholinesterase (Homo sapiens, UniProt P06276). The test can be described thus: Inhibitory activity towards human butyrylcholinesterase. The essentials: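 Modified Rappaport assay following acetylcholine chloride hydrolysis to acetic acid, with m-nitrophenol indicator in phosphate buffer at pH 7.8 and NaCl. The compound is added in DMSO, and the reaction is started with serum (human, mouse or calf). A420 is read at 25 °C at 0 and 5 min. Final inhibitor is 0.1, 0.5, 1, 5, 10, 30 and 50 µM. IC50 is interpolated from ΔE plots in the pseudolinear region.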

Acetylcholinesterase, sequence (O42275 whole entry): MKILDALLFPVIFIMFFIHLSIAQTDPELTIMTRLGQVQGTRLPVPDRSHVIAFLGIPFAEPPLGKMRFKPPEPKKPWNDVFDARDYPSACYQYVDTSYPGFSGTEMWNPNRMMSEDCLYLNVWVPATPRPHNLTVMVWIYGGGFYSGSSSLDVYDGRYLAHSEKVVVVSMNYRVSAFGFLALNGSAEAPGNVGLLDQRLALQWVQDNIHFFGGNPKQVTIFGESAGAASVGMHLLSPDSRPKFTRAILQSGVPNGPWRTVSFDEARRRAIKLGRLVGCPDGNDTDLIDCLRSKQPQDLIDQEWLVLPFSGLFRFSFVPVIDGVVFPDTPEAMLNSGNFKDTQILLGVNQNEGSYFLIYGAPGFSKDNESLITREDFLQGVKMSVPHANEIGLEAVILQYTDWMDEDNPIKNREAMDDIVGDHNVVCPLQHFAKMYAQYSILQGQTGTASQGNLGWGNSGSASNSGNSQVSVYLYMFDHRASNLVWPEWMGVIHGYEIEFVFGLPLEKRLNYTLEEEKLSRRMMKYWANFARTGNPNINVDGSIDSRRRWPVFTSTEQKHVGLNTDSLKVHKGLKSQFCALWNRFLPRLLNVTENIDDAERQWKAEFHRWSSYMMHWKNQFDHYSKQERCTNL
Cholinesterase, sequence (P06276 whole entry): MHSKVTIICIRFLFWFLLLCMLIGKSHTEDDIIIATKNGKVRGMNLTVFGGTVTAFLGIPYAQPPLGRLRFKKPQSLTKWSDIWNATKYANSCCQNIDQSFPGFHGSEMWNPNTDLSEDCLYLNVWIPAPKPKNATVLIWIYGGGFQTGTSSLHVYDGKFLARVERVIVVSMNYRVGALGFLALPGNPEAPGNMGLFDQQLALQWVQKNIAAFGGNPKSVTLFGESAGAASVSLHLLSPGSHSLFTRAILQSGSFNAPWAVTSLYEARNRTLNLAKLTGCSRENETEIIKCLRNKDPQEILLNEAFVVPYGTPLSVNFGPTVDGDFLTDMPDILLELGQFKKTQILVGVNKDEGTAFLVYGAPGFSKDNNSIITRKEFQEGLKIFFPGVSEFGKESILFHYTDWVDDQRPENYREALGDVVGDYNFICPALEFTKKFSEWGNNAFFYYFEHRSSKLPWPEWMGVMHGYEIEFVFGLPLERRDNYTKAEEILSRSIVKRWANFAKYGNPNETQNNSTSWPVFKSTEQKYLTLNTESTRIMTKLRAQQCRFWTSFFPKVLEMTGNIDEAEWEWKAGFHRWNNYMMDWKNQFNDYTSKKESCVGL

Take `Cc1cn([C@H]2C=C[C@@H](CO[P@@]3(=O)OCc4cccc(C(C)(C)C)c4O3)O2)c(=O)[nH]c1=O`: the 50% inhibitory concentration (IC50) on Acetylcholinesterase and on Cholinesterase was more than 50000 nM throughout. Further, the EC50 in the test with CCRF-CEM is 130 nM.

Consider `Cc1cccc2c1OP(=O)(OC[C@@H]1C[C@@H](F)[C@H](n3cnc4c(N)ncnc43)O1)OC2` (some centres not stated), for which the IC50 at Acetylcholinesterase is more than 50000 nM; against Cholinesterase, 1100 nM.

Turning to `O=C1NC(=O)N([C@H]2C[C@H](O)[C@@H](COP3(=O)OCc4cccc(-c5ccccc5)c4O3)O2)C[C@H]1/C=C/Br` (some centres not stated), the IC50 against Acetylcholinesterase and on Cholinesterase was more than 50000 nM each time.

Regarding `Cc1cccc2c1O[P@@](=O)(OC[C@H](CO)OCn1cnc3c(O)nc(N)nc31)OC2`, the values for the IC50 against Acetylcholinesterase and at Cholinesterase were more than 50000 nM and 23000 nM, respectively.

For `O=C1NC(=O)N([C@H]2C[C@H](O)[C@@H](CO[P@]3(=O)OCc4cccc(-c5ccccc5)c4O3)O2)CC1/C=C/Br` (some centres not stated), the IC50 was more than 50000 nM against Acetylcholinesterase and 3700 nM on Cholinesterase.

For `COc1ccc2c(c1)CO[P@](=O)(OC[C@@H]1C=C[C@H](n3cc(C)c(=O)[nH]c3=O)O1)O2`, the IC50 against Acetylcholinesterase and at Cholinesterase was more than 50000 nM each time. The EC50 with CCRF-CEM is 43 nM.

Consider `Cc1ccc2c(c1)COP(=O)(OC[C@@H]1C=C[C@H](n3cc(C)c(=O)[nH]c3=O)O1)O2` (some centres not stated), for which the values for the IC50 at Acetylcholinesterase and at Cholinesterase were more than 50000 nM and 4600 nM, respectively.

Regarding `Cc1cn(C2C=CC(COP3(=O)OCc4cc(CCC(=O)OCc5ccccc5)ccc4O3)O2)c(=O)[nH]c1=O` (configuration not stated), the IC50 against Acetylcholinesterase is more than 50000 nM; on Cholinesterase, 22000 nM. In the test on CCRF-CEM, this compound yielded an EC50 of 80 nM.

Regarding `Cc1cc(C)c2c(c1)COP(=O)(OCC1C=CC(n3cc(C)c(=O)[nH]c3=O)O1)O2` (configuration not stated), the IC50 against Acetylcholinesterase was more than 50000 nM; against Cholinesterase, 46000 nM.

`Cc1cccc2c1OP(=O)(OC[C@H]1O[C@@H](N3C=NC4C(=O)N=C(N)N=C43)C[C@@H]1O)OC2` (some centres not stated): the IC50 at Acetylcholinesterase and against Cholinesterase was more than 50000 nM in each case.

For the compound `Cc1cccc2c1OP(=O)(OC[C@H]1O[C@@H](n3cc(C)c(=O)[nH]c3=O)C[C@@H]1O)OC2` (some centres not stated), the half-maximal inhibitory concentration (IC50) at Acetylcholinesterase was more than 50000 nM; against Cholinesterase, 36000 nM.

Turning to `Cc1cccc2c1OP(=O)(OCC1CCC(n3cc(C)c(=O)[nH]c3=O)O1)OC2` (configuration not stated), the IC50 at Acetylcholinesterase is more than 50000 nM; on Cholinesterase, 1000 nM. In the test with CCRF-CEM, this compound showed an EC50 of 4300 nM.

In the case of `Cc1cn(C2C=CC(COP3(=O)OCc4cc(C(C)(C)C)cc(C(C)(C)C)c4O3)O2)c(=O)[nH]c1=O` (configuration not stated), the IC50 on Acetylcholinesterase and against Cholinesterase was more than 50000 nM each time. In the test on CCRF-CEM, this compound registered a concentration giving a half-maximal response (EC50) of 1100 nM.

Consider `Cc1cn(C2C=CC(COP3(=O)OCc4cccc(-c5ccccc5)c4O3)O2)c(=O)[nH]c1=O` (configuration not stated), for which the half-inhibitory concentration (IC50) on Acetylcholinesterase is more than 50000 nM; against Cholinesterase it was 350 nM. For the same compound, the EC50 in the test with CCRF-CEM amounted to 130 nM.

With `Cc1cn(C2C=CC(COP3(=O)OCc4cccc(CCC(=O)OCc5ccccc5)c4O3)O2)c(=O)[nH]c1=O` (configuration not stated), the values for the IC50 against Acetylcholinesterase and against Cholinesterase were more than 50000 nM and 2800 nM, respectively. Also, the midpoint of the response with CCRF-CEM, the EC50, lay at 150 nM.

For `Cc1cn(C2C=CC(COP3(=O)Oc4ccccc4C(C(Cl)(Cl)Cl)O3)O2)c(=O)[nH]c1=O` (configuration not stated), the IC50 is more than 50000 nM at Acetylcholinesterase and 27000 nM on Cholinesterase. This compound returned an EC50 with CCRF-CEM of 190 nM.

On to `CCCCC1OP(=O)(OCC2C=CC(n3cc(C)c(=O)[nH]c3=O)O2)Oc2cccc(Cl)c21` (configuration not stated), for which the results for the IC50 on Acetylcholinesterase and on Cholinesterase were more than 50000 nM and 13000 nM, respectively. Besides, the response with CCRF-CEM was half-maximal at 190 nM (EC50).

Consider `Cc1cn(C2C=CC(COP3(=O)OCc4c(ccc5ccccc45)O3)O2)c(=O)[nH]c1=O` (configuration not stated), for which the IC50 at Acetylcholinesterase is more than 50000 nM; on Cholinesterase, 3900 nM. In addition, it took 90 nM to reach a half-maximal effect with CCRF-CEM (EC50).

For `Cc1cccc2c1OP(=O)(OCC1C=CC(n3cnc4c(O)nc(N)nc43)C1)OC2` (configuration not stated), the 50% inhibitory concentration (IC50) at Acetylcholinesterase is more than 50000 nM; against Cholinesterase it was 2500 nM. The same compound displayed an EC50 in the test with CCRF-CEM of 470 nM.

Take `Cc1cn(C2C=CC(COP3(=O)OCc4cc(C(C)(C)C)ccc4O3)O2)c(=O)[nH]c1=O` (configuration not stated): the IC50 against Acetylcholinesterase is more than 50000 nM; on Cholinesterase, 5600 nM. The compound further returned an EC50 in the test with CCRF-CEM of 140 nM.

`Cc1cn([C@H]2C=C[C@@H](COP3(=O)OCc4cccc(C(C)(C)C)c4O3)O2)c(=O)[nH]c1=O` (some centres not stated): the IC50 against Acetylcholinesterase was more than 50000 nM; against Cholinesterase it was 4200 nM. For the same compound, the EC50 in the test with CCRF-CEM came out at 180 nM.

In the case of `Cc1cn([C@H]2C=C[C@@H](COP3(=O)OCc4ccccc4O3)O2)c(=O)[nH]c1=O` (some centres not stated), the IC50 at Acetylcholinesterase is more than 50000 nM; against Cholinesterase it was 770 nM.

For `Cc1cccc2c1OP(=O)(OC[C@@H]1C=C[C@H](n3cc(C)c(=O)[nH]c3=O)O1)OC2` (some centres not stated), the IC50 on Acetylcholinesterase was more than 50000 nM; against Cholinesterase, 1200 nM.

Consider `CCC(C)c1ccc2c(c1)COP(=O)(OCC1C=CC(n3cc(C)c(=O)[nH]c3=O)O1)O2` (configuration not stated), for which the results for the IC50 on Acetylcholinesterase and at Cholinesterase were more than 50000 nM and 3300 nM, respectively. For the same compound, in the test on CCRF-CEM, the EC50 is 1900 nM.

In the case of `CCOC(=O)CC1OP(=O)(OCC2C=CC(n3cc(C)c(=O)[nH]c3=O)O2)Oc2cccc(Cl)c21` (configuration not stated), the IC50 at Acetylcholinesterase and against Cholinesterase was more than 50000 nM throughout. Further, in the test with CCRF-CEM, the EC50 was 140 nM.

As to `Cc1cn(C2C=CC(COP3(=O)Oc4ccccc4C(CCl)O3)O2)c(=O)[nH]c1=O` (configuration not stated), the IC50 was more than 50000 nM against Acetylcholinesterase and 3900 nM on Cholinesterase. Besides, it took 190 nM to reach a half-maximal effect with CCRF-CEM (EC50).

On to `Cc1cn(C2C=CC(COP3(=O)Oc4cccc(Cl)c4C(C)O3)O2)c(=O)[nH]c1=O` (configuration not stated), for which the values for the IC50 against Acetylcholinesterase and on Cholinesterase were more than 50000 nM and 1800 nM, respectively. Further, the response with CCRF-CEM was half-maximal at 190 nM (EC50).

On to `Cc1cccc2c1OP(=O)(OCC1OC(n3cc(C)c(=O)[nH]c3=O)CC1=O)OC2` (configuration not stated), for which the IC50 against Acetylcholinesterase and at Cholinesterase was more than 50000 nM throughout.

Turning to `Cc1cn(C2C=CC(COP3(=O)OCc4c(Cl)cccc4O3)O2)c(=O)[nH]c1=O` (configuration not stated), the IC50 at Acetylcholinesterase was more than 50000 nM; against Cholinesterase, 570 nM. In addition, the half-maximal effective concentration (EC50) in the test on CCRF-CEM amounted to 90 nM.

In the case of `COC(=O)CCc1ccc2c(c1)COP(=O)(OCC1C=CC(n3cc(C)c(=O)[nH]c3=O)O1)O2` (configuration not stated), the IC50 against Acetylcholinesterase is more than 50000 nM; against Cholinesterase, 8800 nM. In the test on CCRF-CEM, this compound displayed an EC50 of 240 nM.

For the compound `Cc1cn(C2C=CC(COP3(=O)OCc4ccc5ccccc5c4O3)O2)c(=O)[nH]c1=O` (configuration not stated), the IC50 was more than 50000 nM against Acetylcholinesterase and 250 nM against Cholinesterase. The same compound registered a concentration for a half-maximal effect (EC50) with CCRF-CEM of 140 nM.

As to `COC(=O)CCc1cccc2c1OP(=O)(OCC1C=CC(n3cc(C)c(=O)[nH]c3=O)O1)OC2` (configuration not stated), the IC50 is more than 50000 nM against Acetylcholinesterase and 2700 nM at Cholinesterase. In addition, a half-maximal effect with CCRF-CEM (EC50) was put at 160 nM.

As for `Cc1cn(C2C=CC(COP3(=O)OCc4cc5ccccc5cc4O3)O2)c(=O)[nH]c1=O` (configuration not stated), the half-maximal inhibitory concentration (IC50) on Acetylcholinesterase was more than 50000 nM; against Cholinesterase it was 410 nM. In the test with CCRF-CEM, the 50% effective concentration (EC50) came to 410 nM.

Regarding `Cc1cccc2c1OP(=O)(OCC1CC(O)C(n3cnc4c(N)ncnc43)O1)OC2` (configuration not stated), the IC50 against Acetylcholinesterase is more than 50000 nM; against Cholinesterase, 28000 nM.

Consider `Cc1cn(C2C=CC(COP3(=O)OCc4cc(CCC(=O)OC(C)(C)C)ccc4O3)O2)c(=O)[nH]c1=O` (configuration not stated), for which the IC50 was more than 50000 nM on Acetylcholinesterase and 4400 nM against Cholinesterase. Also, in the test on CCRF-CEM, the response was half-maximal at 180 nM (EC50).

With `CCC(C)c1cccc2c1OP(=O)(OCC1C=CC(n3cc(C)c(=O)[nH]c3=O)O1)OC2` (configuration not stated), the figures for the IC50 on Acetylcholinesterase and at Cholinesterase were more than 50000 nM and 2000 nM, respectively. For the same compound, the midpoint of the response in the test on CCRF-CEM, the EC50, lay at 80 nM.

As for `Cc1cn(C2C=CC(COP3(=O)OCc4cc(CCC(=O)O)ccc4O3)O2)c(=O)[nH]c1=O` (configuration not stated), the IC50 at Acetylcholinesterase and against Cholinesterase was more than 50000 nM in each case. The midpoint of the response with CCRF-CEM, the EC50, lay at 140 nM.

Turning to `Cc1cn(C2C=CC(COP3(=O)OCc4cccc(CCC(=O)O)c4O3)O2)c(=O)[nH]c1=O` (configuration not stated), the IC50 against Acetylcholinesterase and against Cholinesterase was more than 50000 nM each time. In the test on CCRF-CEM, this compound displayed an EC50 of 190 nM.

On to `Cc1cn(C2C=CC(COP3(=O)OCc4cc(-c5ccccc5)ccc4O3)O2)c(=O)[nH]c1=O` (configuration not stated), for which the IC50 was more than 50000 nM against Acetylcholinesterase and 4400 nM on Cholinesterase. Further, it took 400 nM to reach a half-maximal effect in the test on CCRF-CEM (EC50).

Regarding `Cc1cn(C2C=CC(COP3(=O)Oc4ccccc4C(C(Cl)Cl)O3)O2)c(=O)[nH]c1=O` (configuration not stated), the IC50 was more than 50000 nM against Acetylcholinesterase and 26000 nM against Cholinesterase. The half-maximal effective concentration (EC50) in the test with CCRF-CEM came out at 160 nM.

With `Cc1cn(C2C=C[C@@H](CO[P@]3(=O)OCc4cccc(C(C)(C)C)c4O3)O2)c(=O)[nH]c1=O` (single isomer, unassigned), the values for the IC50 at Acetylcholinesterase and at Cholinesterase were more than 50000 nM and 2600 nM, respectively. In addition, the EC50 in the test on CCRF-CEM came to 600 nM.

On to `COc1ccc2c(c1)CO[P@@](=O)(OC[C@@H]1C=CC(n3cc(C)c(=O)[nH]c3=O)O1)O2` (single isomer, unassigned), for which the IC50 against Acetylcholinesterase was more than 50000 nM; at Cholinesterase it was 1800 nM. The compound also registered an EC50 in the test with CCRF-CEM of 500 nM.

Take `Cc1cccc2c1OP(=O)(OC[C@H]1C=CC(n3cnc4c(NC5CC5)nc(N)nc43)C1)OC2` (single isomer, unassigned): the values for the IC50 on Acetylcholinesterase and on Cholinesterase were more than 50000 nM and 1300 nM, respectively. In the test on CCRF-CEM, this compound showed an EC50 of 700 nM.
